Experimental findings from ChEMBL document CHEMBL1153312, “Discovery of substituted 2,4,4-triarylimidazoline derivatives as potent and selective neuropeptide Y Y5 receptor antagonists” (Bioorg Med Chem Lett, 2009) are described below.

For data set [1], the target named is T1, Neuropeptide Y receptor type 5 (Homo sapiens, UniProt Q15761).
T1 sequence (Q15761 whole entry): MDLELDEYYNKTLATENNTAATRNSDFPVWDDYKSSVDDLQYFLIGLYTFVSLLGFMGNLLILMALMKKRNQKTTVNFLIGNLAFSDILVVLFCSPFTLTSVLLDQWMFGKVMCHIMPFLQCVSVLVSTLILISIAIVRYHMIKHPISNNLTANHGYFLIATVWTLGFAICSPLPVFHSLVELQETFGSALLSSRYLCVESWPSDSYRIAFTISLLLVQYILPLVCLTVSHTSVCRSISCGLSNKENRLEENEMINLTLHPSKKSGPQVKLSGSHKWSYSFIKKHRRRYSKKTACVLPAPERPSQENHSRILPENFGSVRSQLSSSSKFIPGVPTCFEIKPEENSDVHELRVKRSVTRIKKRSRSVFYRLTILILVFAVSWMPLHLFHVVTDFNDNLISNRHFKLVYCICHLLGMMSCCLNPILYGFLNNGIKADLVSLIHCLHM
Briefly: Displacement of [125I]PYY from human recombinant neuropeptide Y5 receptor expressed in thymidine kinase-deficient mouse LM cells. Type of data set: cell-based. The method, boiled down:
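[125I]PYY displacement in membranes of LMtk- cells expressing recombinant human Y5 receptor; IC50 determined.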
For orientation: In a radioligand displacement assay an active substance lowers the binding of a labelled ligand.

Data set [2] in a line: Plasma concentration in Sprague-Dawley rat at 10 mg/kg, po after 2 hrs. Type of data set: ADME, organism-based. The arrangement: dose 10 mg/kg, route oral. A digest of the protocol:
(§1)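 Rats dosed orally at 10 mg/kg; plasma, brain (nmol/g) and CSF levels measured 2 h post-dose. Brain-to-plasma and CSF-to-brain ratios were calculated from these levels.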

For a further data set, the system named is Brain. Briefly: Drug level in Sprague-Dawley rat brain at 10 mg/kg, po after 2 hrs. It counts as ADME, organism-based. Further details: dose 10 mg/kg, route oral. The conditions noted are these: in vivo. A digest of the protocol:
as §1

The nature of data set [3]: Drug level in Sprague-Dawley rat cerebrospinal fluid at 10 mg/kg, po after 2 hrs. It counts as ADME, organism-based. The arrangement: dose 10 mg/kg, route oral. The conditions noted are these: read-out: Drug uptake. The method, boiled down: as §1
The nature of data set [4]: Ratio of drug level in brain to plasma of Sprague-Dawley rat at 10 mg/kg, po after 2 hrs. The conditions noted are these: read-out: BPR. It counts as ADME, organism-based. The arrangement: dose 10 mg/kg, route oral. The method, boiled down: as §1
Data set [5] can be described thus: Ratio of drug level in cerebrospinal fluid to brain of Sprague-Dawley rat at 10 mg/kg, po after 2 hrs. Type of data set: ADME, organism-based, CSF/Brain. Further details: dose 10 mg/kg, route oral. The conditions noted are these: in vivo. A digest of the protocol:
as §1

For data set [6], the target named is T1, Neuropeptide Y receptor type 5. Briefly: Antagonist activity at human recombinant neuropeptide Y5 receptor expressed in thymidine kinase-deficient mouse LM cells assessed as inhibition of neuropeptide-induced increase in intracellular calcium level. It counts as functional, cell-based. Background: A change in cytosolic calcium serves as a functional read-out for many receptors and channels.

Data set [7] concerns the target T2, Neuropeptide Y receptor type 1 (Homo sapiens) (UniProt P25929).
T2 sequence (whole entry): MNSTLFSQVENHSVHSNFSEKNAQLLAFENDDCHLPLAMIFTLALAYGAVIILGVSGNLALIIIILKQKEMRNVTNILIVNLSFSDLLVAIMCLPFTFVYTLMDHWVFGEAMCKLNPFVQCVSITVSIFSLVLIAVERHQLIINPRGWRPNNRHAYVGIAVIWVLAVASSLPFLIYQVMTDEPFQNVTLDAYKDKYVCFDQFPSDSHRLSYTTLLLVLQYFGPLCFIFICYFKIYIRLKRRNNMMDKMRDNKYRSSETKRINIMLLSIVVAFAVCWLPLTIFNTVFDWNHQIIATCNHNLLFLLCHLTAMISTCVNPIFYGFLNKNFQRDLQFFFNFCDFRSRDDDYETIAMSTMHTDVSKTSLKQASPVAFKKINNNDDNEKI
Briefly: Binding affinity to human neuropeptide Y1 receptor.

The target of data set [8] is T3, Neuropeptide Y receptor type 2 (Homo sapiens) (UniProt P49146).
T3 sequence (whole entry): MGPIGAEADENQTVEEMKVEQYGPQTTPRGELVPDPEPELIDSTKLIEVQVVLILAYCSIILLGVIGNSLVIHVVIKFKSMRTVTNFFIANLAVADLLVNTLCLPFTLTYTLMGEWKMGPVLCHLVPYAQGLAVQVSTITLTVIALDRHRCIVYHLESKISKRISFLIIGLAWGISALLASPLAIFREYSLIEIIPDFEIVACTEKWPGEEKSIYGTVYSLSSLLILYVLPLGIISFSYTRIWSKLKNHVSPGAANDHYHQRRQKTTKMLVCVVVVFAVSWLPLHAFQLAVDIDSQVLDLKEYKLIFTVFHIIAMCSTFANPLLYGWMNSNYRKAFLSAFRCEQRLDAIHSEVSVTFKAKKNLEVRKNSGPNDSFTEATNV
As to the kind of experiment: Binding affinity to human neuropeptide Y2 receptor.

Data set [9] addresses Neuropeptide Y receptor type 4 (Homo sapiens) (UniProt P50391). Briefly: Binding affinity to human neuropeptide Y4 receptor.
Data set [10] deals with Rattus norvegicus. Briefly: Inhibition of D-Trp34NPY-induced food intake in Sprague-Dawley rat at 3 mg/kg, po administered 2 hrs before D-Trp34NPY challenge measured for 2 hrs. The arrangement: scale not given: the % may be the effect or the level left. Type of data set: functional. A digest of the protocol:
(§2)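 Oral dosing 2 h before third-ventricle injection of D-Trp34NPY, with artificial CSF as vehicle control. Cumulative food intake was recorded over the following 2 h. Data are mean ± SEM, n = 7–8, with P < 0.05 versus the agonist-only group.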

Data set [11] deals with Rattus norvegicus. Briefly: Inhibition of D-Trp34NPY-induced food intake in Sprague-Dawley rat at 10 mg/kg, po administered 2 hrs before D-Trp34NPY challenge measured for 2 hrs. It counts as functional. Further details: scale not given: the % may be the effect or the level left. A digest of the protocol:
as §2

In data set [12] the test system is Rattus norvegicus. As to the kind of experiment: Inhibition of D-Trp34NPY-induced food intake in Sprague-Dawley rat at 30 mg/kg, po administered 2 hrs before D-Trp34NPY challenge measured for 2 hrs. It counts as functional. Further details: scale not given: the % may be the effect or the level left. A digest of the protocol:
as §2

pIC50: −log10 of the molar value.

Sequence of Neuropeptide Y receptor type 4 (Homo sapiens) (P50391 whole entry): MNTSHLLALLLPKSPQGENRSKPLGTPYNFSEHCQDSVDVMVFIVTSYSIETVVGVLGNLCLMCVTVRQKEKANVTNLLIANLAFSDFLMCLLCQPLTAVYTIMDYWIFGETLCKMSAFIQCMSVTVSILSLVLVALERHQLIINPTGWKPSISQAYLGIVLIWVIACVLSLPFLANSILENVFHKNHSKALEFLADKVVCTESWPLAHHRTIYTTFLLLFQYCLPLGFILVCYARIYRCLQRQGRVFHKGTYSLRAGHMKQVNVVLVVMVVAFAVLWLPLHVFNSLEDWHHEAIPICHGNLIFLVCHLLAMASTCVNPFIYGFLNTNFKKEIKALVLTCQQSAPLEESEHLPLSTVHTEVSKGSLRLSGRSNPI

What is called pIC50 is −log10 of the IC50, conventionally taken in molar units. `Cc1cccc(C2=NC(c3ccc(F)cc3)(c3ccc(F)cc3)CN2)c1`: in data set [1], the pIC50 is 7.52.

`O=Cc1cccc(C2=NC(c3ccc(F)cc3)(c3ccc(F)cc3)CN2)c1`: the pIC50 in data set [1] was 8.06.

Turning to `Fc1ccc(C2(c3ccc(F)cc3)CNC(c3ccncc3)=N2)cc1`, the pIC50 in [1] was 6.80.

In the case of `N#Cc1cccc(C2=NC(c3ccc(F)cc3)(c3ccc(F)cc3)CN2)n1`, in data set [1], the negative-log IC50 (pIC50) is 7.41.

With `OCc1cccc(C2=NC(c3ccc(F)cc3)(c3ccc(F)cc3)CN2)c1`, the pIC50 in data set [1] was 7.23.

As for `Fc1ccc(C2(c3ccc(F)cc3)CNC(c3cccnc3)=N2)cc1`, in data set [1], the pIC50 was 8.14.

Take `Fc1ccc(C2(c3ccc(F)cc3)CNC(c3ncccn3)=N2)cc1`: the pIC50 in data set [1] was 6.46.

On to `COC(=O)c1cccc(C2=NC(c3ccc(F)cc3)(c3ccc(F)cc3)CN2)c1`, for which the pIC50 in data set [1] is 6.57.

In the case of `Fc1ccc(C2(c3ccc(F)cc3)CNC(c3cnccn3)=N2)cc1`, the negative-log IC50 (pIC50) in data set [1] is 8.37; in [6] it was 8.62. Besides, the concentration at 2 h in data set [2] came to 1200 nM; in [3] it was 64 nM. This molecule also came in with a Drug uptake in the data set on Brain of 5.9 nmol/g. In data set [4], the Kp at 2 h turned out to be 4.9. Moreover, the Ratio in [5] was found to be 0.01. For the same molecule, the Activity in data set [7] is above 10 µM; in [8], above 10 µM; in data set [9], above 10 µM; in the data set with Rattus norvegicus [10] it was 20%; in the data set with Rattus norvegicus [11], 42%; with Rattus norvegicus [12], 60%.

As to `Fc1ccc(C2(c3ccc(F)cc3)CNC(c3cccc(Cl)c3)=N2)cc1`, the negative logarithm of the IC50 (pIC50) in data set [1] was 8.27.

In the case of `Nc1cccc(C2=NC(c3ccc(F)cc3)(c3ccc(F)cc3)CN2)c1`, the negative logarithm of the IC50 (pIC50) in data set [1] is 6.52.

On to `O=c1cccc(C2=NC(c3ccc(F)cc3)(c3ccc(F)cc3)CN2)[nH]1`, for which the negative-log IC50 (pIC50) in [1] was 8.09.

As to `CN(C)c1cccc(C2=NC(c3ccc(F)cc3)(c3ccc(F)cc3)CN2)c1`, the negative logarithm of the IC50 (pIC50) in data set [1] is below 6.00.

Regarding `Fc1ccc(C2(c3ccc(F)cc3)CNC(c3cccs3)=N2)cc1`, in data set [1], the pIC50 was 7.27.

As to `COc1cccc(C2=NC(c3ccc(F)cc3)(c3ccc(F)cc3)CN2)c1`, the negative logarithm of the IC50 (pIC50) in data set [1] was 7.29.

For `Fc1ccc(C2(c3ccc(F)cc3)CNC(c3ccsc3)=N2)cc1`, the negative logarithm of the IC50 (pIC50) in data set [1] is 7.03.

With `Fc1ccc(C2(c3ccc(F)cc3)CNC(c3ccccc3Cl)=N2)cc1`, the negative logarithm of the IC50 (pIC50) in data set [1] was 6.20.

Consider `Fc1ccc(C2(c3ccc(F)cc3)CNC(c3ccc(C(F)(F)F)cc3)=N2)cc1`, for which the negative-log IC50 (pIC50) in data set [1] is 6.80.

Regarding `Fc1ccc(C2(c3ccc(F)cc3)CNC(c3cccc(F)c3)=N2)cc1`, in data set [1], the negative logarithm of the IC50 (pIC50) was 8.00.

On to `CC(=O)c1cccc(C2=NC(c3ccc(F)cc3)(c3ccc(F)cc3)CN2)c1`, for which the negative logarithm of the IC50 (pIC50) in data set [1] was 7.36.

As for `Fc1ccc(C2(c3ccc(F)cc3)CNC(c3cncnc3)=N2)cc1`, the negative-log IC50 (pIC50) in data set [1] was 7.33.

In the case of `O=[N+]([O-])c1cccc(C2=NC(c3ccc(F)cc3)(c3ccc(F)cc3)CN2)c1`, the negative logarithm of the IC50 (pIC50) in data set [1] was 8.37.

Regarding `N#Cc1cncc(C2=NC(c3ccc(F)cc3)(c3ccc(F)cc3)CN2)c1`, in data set [1], the negative logarithm of the IC50 (pIC50) was 7.77.

`N#Cc1cc(C2=NC(c3ccc(F)cc3)(c3ccc(F)cc3)CN2)ccn1`: in data set [1], the negative-log IC50 (pIC50) was 8.32.

As for `c1ccc(C2=NC(c3ccccc3)(c3ccccc3)CN2)cc1`, the pIC50 in [1] was 7.27.

Consider `CS(=O)(=O)c1cccc(C2=NC(c3ccc(F)cc3)(c3ccc(F)cc3)CN2)c1`, for which the pIC50 in data set [1] is 8.04.

On to `Fc1ccc(C2(c3ccc(F)cc3)CNC(c3ccccn3)=N2)cc1`, for which the pIC50 in data set [1] was 6.80.

Consider `Fc1ccc(C2(c3ccc(F)cc3)CNC(c3cccc(Br)c3)=N2)cc1`, for which the negative logarithm of the IC50 (pIC50) in data set [1] was 8.32.

Regarding `Fc1ccc(C2(c3ccc(F)cc3)CNC(c3cccc(C(F)(F)F)c3)=N2)cc1`, the pIC50 in data set [1] was 8.21.

With `Fc1ccc(C2(c3ccc(F)cc3)CNC(c3ccc(Cl)cc3)=N2)cc1`, the pIC50 in data set [1] is 6.89.

For the molecule `N#Cc1ccnc(C2=NC(c3ccc(F)cc3)(c3ccc(F)cc3)CN2)c1`, the negative logarithm of the IC50 (pIC50) in data set [1] is 8.70. Further, the concentration at 2 h in data set [2] worked out at 1300 nM; in [3], 25 nM. In the data set with Brain, this molecule came in with a Drug uptake of 6.4 nmol/g. In addition, the Kp at 2 h in data set [4] was determined as 4.9. Moreover, the Ratio in data set [5] was 0.004.

With `N#Cc1cccc(C2=NC(c3ccc(F)cc3)(c3ccc(F)cc3)CN2)c1`, the negative-log IC50 (pIC50) in data set [1] was 8.57. Besides, the concentration at 2 h in [2] was found to be 1400 nM; in [3] it was 27 nM. In the data set on Brain, the Drug uptake is given as 8.1 nmol/g. For the same molecule, the Kp at 2 h in data set [4] was 5.8. Besides, the Ratio in [5] is given as 0.003.

Take `Fc1ccc(C2(c3ccc(F)cc3)CNC(c3ccccc3)=N2)cc1`: in data set [1], the pIC50 was 7.49.

Turning to `Fc1ccc(C2(c3ccc(F)cc3)CNC(c3cccnn3)=N2)cc1`, the pIC50 in [1] was 6.25.
